Reference: PubChem BioAssay
Inconclusive results are not listed.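 Rule for the calls, unless noted: active = RAM network inhibition above 8.4% in each of two replicates, 3 SD over the compound average; inconclusive = above 8.4% inhibition in only one replicate; inactive = 8.4% inhibition or less in each replicate.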

Legend:
[1] = S. cerevisiae growth inhibition in permissive medium (OD615), pilot counter-assay for S. cerevisiae lifespan shortening project, permissive growth control (AID 705;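 active = growth inhibition above 25% in both replicates, a cutoff set 3 SD above the mean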); conditions: OD615, 24 h, at 10 µM, hits give high values
In short: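 System: S. cerevisiae with engineered DeaD lifespan system / Measured by: absorbance (optical density) at 615 nm / Read-out: reduction in yeast growth (OD615) / Times: 4 h cell pre-growth, 24 h exposure at 30 °C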

[2] = S. cerevisiae growth inhibition in restrictive medium, OD615, pilot screen, restrictive growth control, yeast lifespan reduction project (AID 706;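 active = growth inhibition above a set limit, 3 SD over mean compound inhibition, in both replicates, cut at about 43% in these data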;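 note: modified DeaD lifespan yeast strain shifted to restrictive glucose medium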); conditions: OD615, 48 h, at 10 µM, hits give high values
In short: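 System: Engineered S. cerevisiae DeaD strain | Buffer or medium: Glucose-based CSMM-D restrictive medium | Schedule: 4 h pre-incubation, 48 h exposure at 30 °C | Technique: Optical density at 615 nm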

[3] = doxorubicin toxicity protection in MRP-1 cells – H69AR cells, CellTiter-Glo, duplicate, MRP-1 activator project, pilot screen (AID 807;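 active = viability increase at or above a cutoff of the median across tested compounds plus 3 SD, cut at about 8.5% in these data, passing the limit was not always enough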;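 note: compound pretreatment 18-22 h then 72 h combined with doxorubicin; 0% = doxorubicin alone and 100% = vehicle without doxorubicin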); conditions: H69AR viability with doxorubicin, CellTiter-Glo luminescence; at 10 µM; hits give high values
[4] = viability of HCT116 without oncogenic beta-catenin – human colon tumor cells, pilot screen (AID 823;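 active = cell viability at or below a set limit in both duplicate runs, the limit being the all-compound median minus 4 SD, cut at about 23% in these data, passing the limit was not always enough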;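 note: 0% = wells killed by 20 µM Hyamine and 100% = untreated DMSO cell wells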); conditions: HCT116 beta-catenin knockout viability, CellTiter-Glo, 60 h; at 10 µM; hits give low values
[5] = viability of PTEN-null HCT116 cells – cell-based, HCT116 clonal line, CellTiter-Glo, pilot screen (AID 824;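 active = viability at or below 27.92% in each of two runs, the all-compound median minus 4 SD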;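 note: 0% = 20 µM Hyamine control and 100% = vehicle cell control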); conditions: HCT116 PTEN-deleted viability, 60 h, at 10 µM, hits give low values
[6] = RAM pathway blockade in budding yeast – dse1pr::URA3 reporter, 5-FOA selection, pilot screen (AID 869;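 active = inhibition over a set limit, the all-compound mean plus 3 SD, in both replicate runs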;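 note: 0% = DMSO wells with no growth and 100% = 10 µM 1-NA-PP1 with full growth; RAM network block rescues cells from 5-FOA so hits raise OD615 growth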); conditions: S. cerevisiae dse1pr::URA3 5-FOA growth, OD615, 2 d; at 10 µM; hits give high values; strain carries analog-sensitive mutant Cbk1 kinase
[7] = RAM signaling pathway blockade in yeast – S. cerevisiae, Pdr1DBD-CYC8 efflux-inhibited sensitized strain, primary screen (AID 1298);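 note: 0% = DMSO untreated cells without growth and 100% = 10 µM 1-NA-PP1 full growth; higher means more yeast growth rescued from 5-FOA killing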; conditions: S. cerevisiae cbk1-as DSE1-URA3 strain, 5-FOA growth OD615, 2 d; at 50 µM; hits give high values

N#C/C(=C1/CCCCCN1)c1nnc2n1CCCCC2
inactive: growth inhibition [1] -8.48% | growth inhibition [2] 2.4% | viability increase [3] -1.1% | viability [4] 102% | viability [5] 101% | inhibition [6] 0.985% | RAM network inhibition [7] 3.24%

Cc1csc(NC(=O)C2CCCN(S(=O)(=O)c3cccnc3)C2)n1 (stereo not drawn)
inactive: growth inhibition [1] -7.25% | growth inhibition [2] 1.94% | viability increase [3] -0.73% | viability [4] 104% | viability [5] 101% | inhibition [6] 1.59% | RAM network inhibition [7] 4.94%

O=C1NCCCC1C(=O)NCCN1C(=O)CCC1=O (stereo not drawn)
inactive: growth inhibition [1] -14.3% | growth inhibition [2] -7.9% | viability increase [3] 0.1% | viability [4] 96.7% | viability [5] 96% | inhibition [6] 1.04% | RAM network inhibition [7] 3.29%

CCCCOc1ccc(/C(N)=N/O)cc1
inactive: growth inhibition [1] 7.3% | growth inhibition [2] 0.775% | viability increase [3] -5.85% | viability [4] 93.5% | viability [5] 93.7% | inhibition [6] 0.44% | RAM network inhibition [7] 1.83%

Cc1nc(N2CCN(c3ccccc3)CC2)c2c3c(sc2n1)CCC3
inactive: growth inhibition [1] -0.345% | growth inhibition [2] 29.8% | viability increase [3] 3% | viability [4] 73.8% | viability [5] 81.5% | inhibition [6] 1.38% | RAM network inhibition [7] 1.62%

COc1ccc(C2c3sc(=O)[nH]c3SC3C(=O)N(c4ccccc4)C(=O)C32)cc1 (stereo not drawn)
inactive: growth inhibition [1] -6.11% | growth inhibition [2] 12.6% | viability increase [3] 0.68% | viability [4] 99.9% | viability [5] 99.3% | inhibition [6] 2.98% | RAM network inhibition [7] 5.53%

CCCCc1ccc(NC(=O)OC)cc1
inactive: growth inhibition [1] 1.49% | growth inhibition [2] 10.8% | viability increase [3] 3.48% | viability [4] 104% | viability [5] 90.6% | inhibition [6] 2.21% | RAM network inhibition [7] -2%

Cc1ccc(NC2=CC(=O)CC(c3ccco3)C2)c(N)c1 (stereo not drawn)
inactive: growth inhibition [1] -4.58% | growth inhibition [2] 5.45% | viability increase [3] -4.41% | viability [4] 81.2% | viability [5] 86.5% | inhibition [6] 0.07% | RAM network inhibition [7] 2.43%

Cc1noc(C(=O)Nc2c(C)n(C)n(-c3ccccc3)c2=O)c1Cl
inactive: growth inhibition [1] -13.3% | growth inhibition [2] -16.6% | viability increase [3] -2.04% | viability [4] 95% | viability [5] 98.7% | inhibition [6] 1.79% | RAM network inhibition [7] 0.38%

Cc1cc(C)c(C#N)c(Nc2ccc3c(c2)OCCO3)n1
inactive: growth inhibition [1] 0.055% | growth inhibition [2] -10.2% | viability increase [3] -1.17% | viability [4] 97.6% | viability [5] 93.9% | inhibition [6] 0.915% | RAM network inhibition [7] 0.66%

COc1ccc(NC(=O)C2CCCNC2)cc1OCC(C)C (stereo not drawn)
inactive: growth inhibition [1] -15.2% | growth inhibition [2] -19.2% | viability increase [3] -1.5% | viability [4] 98.4% | viability [5] 97% | inhibition [6] 1.75% | RAM network inhibition [7] 2.92%

CCOc1ccc2nc(NC(=O)Nc3cccs3)sc2c1
inactive: growth inhibition [1] -10.4% | growth inhibition [2] -19.9% | viability increase [3] -3.88% | viability [4] 40.1% | viability [5] 31.6% | inhibition [6] 1.08% | RAM network inhibition [7] 0.79%

O=S(=O)(Nc1cccc(-c2nc3cccnc3s2)c1)c1ccc2c(c1)OCCO2
inactive: growth inhibition [1] -0.93% | growth inhibition [2] 13.3% | viability increase [3] 0.73% | viability [4] 97.7% | viability [5] 85.3% | inhibition [6] 3.69% | RAM network inhibition [7] 5.51%

O=C1CC(c2ccco2)CC(O)=C1C=NCC1CCNCC1 (stereo not drawn)
inactive: growth inhibition [1] -17.1% | growth inhibition [2] -5.49% | viability increase [3] 1.85% | viability [4] 102% | viability [5] 101% | inhibition [6] 0.37% | RAM network inhibition [7] 3.8%

COC(=O)C1=C(C)N(C)C(=O)NC1c1ccc(C)cc1 (stereo not drawn)
inactive: growth inhibition [1] 0.9% | growth inhibition [2] -13.4% | viability increase [3] 0.2% | viability [4] 105% | viability [5] 101% | inhibition [6] 2.69% | RAM network inhibition [7] -0.17%

CCOC(=O)N1CCN(C(=O)CS(=O)Cc2nc(-c3cccc(C)c3)oc2C)CC1 (stereo not drawn)
inactive: growth inhibition [1] -10.5% | growth inhibition [2] -16.8% | viability increase [3] -1.34% | viability [4] 104% | viability [5] 100% | inhibition [6] 1.69% | RAM network inhibition [7] 1.11%

COc1ccc(C(=O)c2c[nH]c3ccccc23)cc1
inactive: growth inhibition [1] -4.92% | growth inhibition [2] 2.61% | viability increase [3] -1.32% | viability [4] 101% | viability [5] 96.4% | inhibition [6] 0.695% | RAM network inhibition [7] -1.45%

c1ccc(-c2csc3ncn4cnnc4c23)cc1
inactive: growth inhibition [1] -7.59% | growth inhibition [2] 2.29% | viability increase [3] -1.06% | viability [4] 97.8% | viability [5] 91.4% | inhibition [6] 1.15% | RAM network inhibition [7] 2.91%

Cc1ccccc1-c1ccc(Nc2ccc(C(=O)N3CCOCC3)cc2)nn1
inactive: growth inhibition [1] 1.06% | growth inhibition [2] -5.71% | viability increase [3] -2.49% | viability [4] 98.4% | viability [5] 97.2% | inhibition [6] 1.39% | RAM network inhibition [7] -0.83%

COc1ccc(Nc2nnc(Cc3ccccc3)c(=O)[nH]2)c(OC)c1
inactive: growth inhibition [1] -23.5% | growth inhibition [2] -17.1% | viability increase [3] 0.58% | viability [4] 93.5% | viability [5] 92.7% | inhibition [6] 1.52% | RAM network inhibition [7] 3.16%

Cc1nc2ccccc2c2oc(C(=O)NCCCN3CCC(C)CC3)cc12
inactive: growth inhibition [1] 2.51% | growth inhibition [2] 17.8% | viability increase [3] -5.7% | viability [4] 63.6% | viability [5] 64.7% | inhibition [6] 1.96% | RAM network inhibition [7] 6.26%

O=C(c1cc(F)c(F)cc1Cl)N1CCCCC1
inactive: growth inhibition [1] -2.35% | growth inhibition [2] 1.34% | viability increase [3] -1.35% | viability [4] 92.1% | viability [5] 90.6% | inhibition [6] 2.08% | RAM network inhibition [7] 2.31%

O=C(NCCCN1CCN(c2ccccc2F)CC1)C1CCCN(S(=O)(=O)c2cnc[nH]2)C1 (stereo not drawn)
inactive: growth inhibition [1] 4.25% | growth inhibition [2] 2.15% | viability increase [3] 1.39% | viability [4] 95.1% | viability [5] 102% | inhibition [6] -0.46% | RAM network inhibition [7] 0.21%

CC(=O)Nc1ccccc1NC(=O)C(F)(F)F
inactive: growth inhibition [1] -14.2% | growth inhibition [2] -5% | viability increase [3] -1.16% | viability [4] 101% | viability [5] 108% | inhibition [6] 1.51% | RAM network inhibition [7] 0.88%
